According to PMC10784415 (Developmental dynamics : an official publication of the …, 2023):

Tests used:
Assay type in all cases: in vivo, rat
Wistar rats [1] = assay: MicroCT analysis of dentoalveolar tissues; settings: for Rats with aberrant crown and root morphology of mandibular third molars: high dose (1.0 mg/kg) from PND7, PND37
In short: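 Daily oral gavage began at PND7 (vehicle, or test compound at 0.1 or 1.0 mg/kg), and formalin-fixed heads (5 per sex per group) were scanned by microCT at PND14 and PND37. PND37 thresholds were enamel 1500 and dentin/bone 650 mg HA/cm³. Alveolar bone included buccal/lingual, interdental and mesial rise regions. Read-outs were second-molar tissue volumes and densities, first-molar root lengths, and third-molar tissue thickness. Analysis was one-way ANOVA, p<0.05.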

Wistar rats [2] = assay: MicroCT analysis of craniofacial bones and sutures
In short: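 Wistar rats received daily oral gavage from PND7 (vehicle acetate buffer pH 4.68/PEG300 50:50, or 0.1 or 1.0 mg/kg) and were examined at PND14 and PND37; 5 per sex per group. MicroCT gave bone volume and mineral density of nasal, premaxilla, maxilla, frontal, parietal and interparietal bones, linear skull measurements from set landmarks, and suture patency on 2D/3D images. Analysis was one-way ANOVA.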

[3] = Body weight at time of sacrifice; settings: female rats, high dose, PND37, vs vehicle and low dose; non-significant
In short: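 Male and female Wistar rats received a daily oral gavage of vehicle (acetate buffer pH 4.68:PEG300, 50:50 v/v) or test compound at 0.1 or 1.0 mg/kg, starting on PND7. Rats were euthanized on PND14 or PND37, and body weight was recorded at sacrifice.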

[4] = female rats, high dose, PND37, vs vehicle
[5] = male rats, high dose, PND37, vs vehicle
[6] = female rats, high dose, vs vehicle

## CCN1CCN(c2ccc(Nc3cc(N(C)C(=O)Nc4c(Cl)c(OC)cc(OC)c4Cl)ncn3)cc2)CC1 [infigratinib, 3-(2,6-Dichloro-3,5-dimethoxy-phenyl)-1-{6-[4-(4-ethyl-piperazin-1-yl)-phenylamino]-pyrimidin-4-yl}-1-methyl-urea]
Wistar rats [1]; female rats
  Rats with aberrant crown and root morphology of mandibular third molars: 100%
Wistar rats [1]; female rats, high dose, PND14, vs vehicle
  Alveolar bone density: decreased alveolar bone density
Wistar rats [1]; female rats, high dose, PND37
  Pulp density of mandibular second molars: significant increase
Wistar rats [1]; female rats, high dose, PND37, in comparison to the other groups
  Reduction of mandibular first molar dentin volume: 12%
Wistar rats [1]; [4]
  Decrease of first molar lingual root length: 9%
  Decrease of first molar mesial root length: 8%
  Decrease of mandibular third molar dentin volume: 40%
  Decrease of mandibular third molar enamel volume: 64%
  Decrease of root dentin volume: 21%
Wistar rats [1]; low dose (0.1 mg/kg)
  Alterations in dental tissues: did not detect any alterations
Wistar rats [1]; male rats
  Rats with aberrant crown and root morphology of mandibular third molars: 80%
Wistar rats [1]; [5]
  Decrease of mandibular third molar dentin volume: 28%
  Decrease of mandibular third molar enamel thickness: 33%
  Decrease of mandibular third molar enamel volume: 61%
  Decrease of root dentin volume: 16%
  Dentin mineral density of second molars: significantly higher
Wistar rats [2]; female rats, high dose, PND37, vs vehicle and low dose
  Interfrontal suture patency: significantly more patent
Wistar rats [2]; female rats, high dose, vs low dose
  Decrease of parietal bone volume: 15%
Wistar rats [2]; [6]
  Decrease of frontal bone volume: 12%
  Decrease of interparietal bone mineral density: 4%
  Decrease of interparietal bone volume: 18%
  Decrease of parietal bone volume: 18%
Wistar rats [2]; females and males, low dose and high dose, PND14, vs vehicle
  Coronal suture patency: appeared more patent
Wistar rats [2]; [5]
  Interfrontal suture width: significantly more patent
[3]
  Body weight: trend toward lower body weight
